Source: PubChem (Johns Hopkins Ion Channel Center)
An excerpt weighted towards active compounds, which were near 3.5% of everything screened.
RGS4 pot – RGS4 potentiators or activators, primary screen, cell-based, HEK293 M3R inducible RGS4, calcium flux | carbachol calcium flux Fluo4; hits give low values | B-score at 10 µM | 310,000 tested, 0.92% active;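 active = B-score of the integrated calcium signal more than 4 SD below the library mean, with starting fluorescence not abnormally high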;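 also: negative B-score means reduced calcium response which marks RGS4 activation or potentiation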
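Test system: HEK293 cells with stable M3R and inducible RGS4; also added: carbachol at ECmax as muscarinic agonist stimulus; schedule: dye loading 30 min 37 °C, buffer rest 30 min RT; technique: kinetic calcium fluorescence imaging with Fluo4-AM dye, 2 µM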
MrgX1 allo act – positive allosteric modulators of MrgX1, primary screen, HEK293 cells, Fluo-4 calcium flux; B-score at 10 µM; 310,000 tested, 0.63% active; Mas-related G-protein coupled receptor member X1 (Homo sapiens), Q96LB2; AID 588675, 2011; FDSS; hits give high values;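 active = plate-corrected calcium response at least 3 library SD above typical, normal starting fluorescence, not activating the receptor alone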;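 also: compound read alongside a low EC10 to EC30 dose of BAM8-22 agonist; peak minus trough fluorescence over baseline measured at the second addition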
Target sequence (Q96LB2 whole entry, looked up): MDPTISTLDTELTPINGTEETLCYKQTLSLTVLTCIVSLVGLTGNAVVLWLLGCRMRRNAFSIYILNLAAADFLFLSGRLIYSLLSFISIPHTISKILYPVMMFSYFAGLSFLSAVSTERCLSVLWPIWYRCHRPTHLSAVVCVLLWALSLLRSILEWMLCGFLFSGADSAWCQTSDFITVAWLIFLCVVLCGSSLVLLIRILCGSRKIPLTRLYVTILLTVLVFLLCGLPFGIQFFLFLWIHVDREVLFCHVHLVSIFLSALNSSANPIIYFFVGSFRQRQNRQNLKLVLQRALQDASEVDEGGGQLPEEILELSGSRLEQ
RGS4 inh – RGS4 inhibitors, primary screen, cell-based, HEK293 M3R inducible RGS4, calcium flux; 310,000 tested, 0.45% active; Fluo-4 calcium flux; hits give high values; triggered by carbachol at its EC20; Regulator of G-protein signaling 4 (Homo sapiens), P49798; B-score at 10 µM;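 active = B-score, a plate-corrected calcium signal, over three deviations above library mean, with baseline fluorescence within five deviations of library mean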;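 also: RGS4 expression induced by doxycycline in cells with stable M3 receptor; B-score is computed from the integrated fluorescence ratio over baseline after carbachol; higher B-score means a larger calcium signal and so more RGS4 inhibition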
Target sequence (P49798 whole entry, looked up): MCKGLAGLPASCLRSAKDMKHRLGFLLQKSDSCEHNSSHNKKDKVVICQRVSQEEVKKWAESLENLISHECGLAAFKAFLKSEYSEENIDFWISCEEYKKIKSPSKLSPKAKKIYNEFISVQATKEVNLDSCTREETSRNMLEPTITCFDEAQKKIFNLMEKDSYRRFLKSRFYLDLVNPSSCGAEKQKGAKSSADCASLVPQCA
MrgX1 antag – antagonists of human MrgX1 receptor, primary screen, HEK293 cells, Fluo-4 calcium flux. 310,000 tested, 1.3% active. B-score at 10 µM. Mas-related G-protein coupled receptor member X1 (Homo sapiens), Q96LB2. BAM8-22 antagonism; hits give low values;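 active = calcium-response B-score plate-corrected more than 3 library SD below zero, starting fluorescence within 5 deviations, no agonist response on first addition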;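 also: peak minus trough fluorescence over baseline after final BAM8-22 challenge near maximal dose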
MrgX1 ag – agonists of human MrgX1 receptor, primary screen, HEK293 cells, Fluo-4 calcium flux; Fluo-4 calcium fluorescence, agonist mode; hits give high values; B-score at 10 µM; 310,000 tested, 0.44% active; AID 588627, 2011;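 active = calcium response B-score plate-corrected fluorescence ratio at least 3 library SD, with starting fluorescence B-score inside 5 SD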
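Assay system: stable human MrgX1 HEK293 cell line. Quantity: 15,000 cells per well. Schedule: cells plated overnight, dye loaded 0.5 h 37 °C, 0.5 h room temperature. Detection: Fluo-4 NW calcium-flux fluorescence, kinetic read. Read-out basis: peak-minus-minimum fluorescence over baseline, converted to B scores. Control set: positive and negative control wells on each plate.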
RGS4 inh valid – enhanced carbachol calcium response, M3R/RGS4 cells, RGS4 inhibitor project, cell-based, validation screen, HEK293 M3R/RGS4, calcium flux; calcium response, % at 10 µM; carbachol calcium Fluo-4 fluorescence; carbachol added at its EC20; 0 = buffer wells, 100 = carbachol control; shares compounds with RGS4 inh; AID 492999, 2010; 1,700 tested, 65% active;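 active = duplicate-averaged calcium response above the buffer-only control mean plus 5 SD of those controls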;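 also: integrated fluorescence ratio F max minus min over baseline F0; higher response in RGS4-induced cells means RGS4 inhibition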
RGS4 uninduced – carbachol calcium response in non-induced M3R cells, confirmation, counter-screen for RGS4 inhibitor project, cell-based, HEK293 M3R | shares compounds with RGS4 inh | carbachol calcium Fluo-4; submaximal (EC20) carbachol stimulus; buffer wells 0%, carbachol control wells 100% | activity (percent), % at 10 µM | 1,900 tested, 20% active | AID 493000, 2010; call rule not given here;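 also: RGS4 induction absent so cells express M3R without RGS4; higher means more calcium signal and flags a non-specific hit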
RGS4 inh ctr2 – second RGS4 inhibitor counter-screen in uninduced cells lacking carbachol; HEK293 M3R/RGS4 non-induced, Fluo-4 calcium, no carbachol; normalised: buffer wells 0%, carbachol wells 100%; shares compounds with RGS4 inh; calcium response (agonist-mode artifact), % at 10 µM; 1,900 tested, 22% active; AID 493001;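 active = duplicate-averaged calcium rise in uninduced cells above buffer wells' mean plus 5 SD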
Numbers stand for hits; n = inactive; x = no result shown.

SMILES	RGS4 pot	MrgX1 allo act	RGS4 inh	MrgX1 antag	MrgX1 ag	RGS4 inh valid	RGS4 uninduced	RGS4 inh ctr2
c1coc(C2=Nc3cccc4cccc(c34)N2)c1	n	n	13	n	n	30%	n	n
NC(=O)CC(NC(=O)Cc1ccc(Cl)cc1)c1ccc(NC2CCCC2)c([N+](=O)[O-])c1 (configuration not stated)	n	n	n	n	n	n	n	n
COc1ccc(OC)c(C2C(C#N)=C(N)Oc3c2c(C)nn3-c2ccc(C)cc2)c1 (configuration not stated)	n	n	n	n	n	x	x	x
Cc1ccc(-c2cc(-c3ccc(F)cc3)c(C#N)c(N)n2)o1	n	n	n	n	27.1	n	n	n
COCCCN(C(=O)Cc1csc(-c2cccc(Cl)c2)n1)c1c(N)n(Cc2ccccc2)c(=O)[nH]c1=O	n	n	n	n	n	x	x	x
Cc1cc(C)nc(Sc2ncnc(N)c2[N+](=O)[O-])n1	n	n	n	n	n	x	x	x
Cc1cc(C(=O)Nc2nc3ccc(Cl)cc3s2)nn1C	n	n	5.01	n	n	10.5%	n	n
COc1cccc(NC(=O)NC2CCCCCCC2)c1	n	n	18.4	n	n	n	n	n
Cc1cc2cc(C(c3nnnn3C(C)(C)C)N(Cc3ccco3)CC3CCCO3)c(=O)[nH]c2cc1C (configuration not stated)	n	n	5.4	n	n	18%	n	n
Cc1ccc2nc(NC(=O)C3CC3C)sc2c1 (configuration not stated)	n	n	n	n	n	x	x	x
O=C(CCN1CCCCC1)c1ccc2c(c1)OCCO2	n	n	n	n	n	n	n	n
c1ccc(CN2CN=C(Nc3nc4ccccc4s3)NC2)cc1	n	n	n	n	n	x	x	x
CC(C)OP(=O)(OC(C)C)/C(C=O)=N\Nc1ccc([N+](=O)[O-])cc1	n	n	6.6	n	n	13%	n	n
CCSc1nc2ccccc2n1C(=O)/C=C\c1ccc(OC)c(OC)c1	n	n	14	n	n	22%	76%	7.5%
O=C(CC(Nc1ccc(F)cc1)C(=O)OCC(=O)c1cccs1)c1ccccc1 (configuration not stated)	n	n	6.2	n	n	n	n	n
Cc1ccc(N=c2oc3cc(O)ccc3cc2C(N)=O)cc1	n	n	n	n	n	x	n	n
O=C(OC1CO[C@H]2O[C@@H]1[C@H](OC(=O)c1ccccc1)[C@H]2OC(=O)c1ccccc1)c1ccccc1 (some centres not stated)	n	n	n	n	n	x	x	x
COc1ccc(CC(NC(C)=O)C(=O)NC2CCN(S(=O)(=O)c3ccccc3)CC2)c(OC)c1 (configuration not stated)	n	n	n	n	n	x	n	n
Cc1ccc(-c2nnn(CC(=O)N(c3ccc(F)cc3)C(C(=O)NC3CCCC3)c3ccco3)n2)o1 (configuration not stated)	n	n	n	n	n	x	x	x
COc1ccc(C(C[N+](=O)[O-])c2c(-c3ccccc3)cc3ccccn23)c(OC)c1 (configuration not stated)	n	n	n	n	54	n	n	20%
CN(C)c1nc(OCCNC(=O)COc2ccccc2Cl)nc(N(C)C)n1	n	n	n	n	n	x	x	x
COc1cc(/C=C2\SC(=S)N(CCCCC(=O)O)C2=O)ccc1OS(=O)(=O)c1ccc(C)cc1	n	n	n	n	n	x	x	x
C/C(=N\N=C1\NC(=O)C(CC(=O)Nc2ccc(C)c(Cl)c2)S1)C(C)(C)C (configuration not stated)	n	n	7.51	n	n	70.0%	n	n
C=C1C(=O)O[C@@H]2[C@H]1[C@@H](OC(=O)/C(C)=C/C)C/C(C)=C\C(=O)/C=C(\C)[C@@H]2O	n	n	n	n	n	x	n	n
O=C(Nc1c(C(=O)N2CCOCC2)oc2ccccc12)c1ccccc1Cl	n	n	n	n	n	x	x	x
SMILES	RGS4 pot	MrgX1 allo act	RGS4 inh	MrgX1 antag	MrgX1 ag	RGS4 inh valid	RGS4 uninduced	RGS4 inh ctr2
COc1ccccc1CNC(=O)C1CCN(S(=O)(=O)c2ccc(N3CCCC3=O)cc2)CC1	n	n	n	n	n	x	x	x
Cc1cc(Br)cc2c1N(C)C(=O)C2(c1ccc(O)cc1)c1ccc(O)cc1	n	n	27.1	n	n	75.5%	43.0%	n
COc1ccc(NC(=O)CN(C)C(=O)CCNC(=O)c2ccccc2OC)cc1	n	n	n	n	n	x	x	x
COc1ccc(C(=O)N2CCCC(C(=O)O)C2)c2ccccc12 (configuration not stated)	n	n	n	n	n	x	x	x
O=C(CSc1nnc(NC(=O)C2CC2)s1)Nc1ccc(F)cc1F	n	n	n	n	n	x	x	x
O=C(Nc1cccc(Cl)c1)/C(=C\c1cccnc1)NC(=O)c1ccco1	n	n	n	n	n	x	x	x
O=C(CSc1nnc(CNc2cccc(C(F)(F)F)c2)n1Cc1ccco1)NCc1ccco1	n	n	n	n	n	x	x	x
CSc1nsc(SCC(=O)NCc2ccc(C)cc2)n1	n	n	n	n	n	x	x	x
COc1ccc([N+](=O)[O-])cc1NC(=O)C(C)OC(=O)c1ccccn1 (configuration not stated)	n	n	n	n	n	x	x	x
Cc1ccc(S(=O)(=O)NC(=O)Nc2cc(C)no2)cc1	n	n	n	n	n	x	x	x
Cc1cc(C)n2nc(Sc3ncccc3[N+](=O)[O-])nc2n1	n	n	9.53	n	n	28.5%	34.0%	n
Cc1noc(/C=C/c2cccnc2)c1[N+](=O)[O-]	n	n	5.7	n	n	18%	n	n
COc1ccc(Cc2nc3ccc(C(=O)N(C)CCc4cnn(C)c4)cc3o2)cc1OC	n	x	n	x	x	x	x	x
S=c1[nH]nc(-c2cccs2)n1/N=C/c1c(Cl)cccc1Cl	n	n	11	n	n	17%	n	n
COc1cc(C2(c3ccc(O)c(OC)c3)C(=O)N(C)c3ccc(Br)cc32)ccc1O	n	n	5.71	n	n	12.0%	n	n
COc1ccc(NC(=O)CC2C(=O)N(C)C(=S)N2Cc2ccc3c(c2)OCO3)cc1 (configuration not stated)	n	n	n	n	n	x	x	x
O=C1C=CC(O)(c2cc(=O)c3c(O)cc(O)cc3o2)C=C1	n	n	26	n	n	78%	30%	n
COc1ccc(C(=O)NC(=S)Nc2ccccc2F)cc1	n	n	n	n	n	x	x	x
COc1ccccc1C(=O)C1CCCN(C(=O)c2ccccn2)C1 (configuration not stated)	n	n	n	n	n	x	x	x
Cc1ccc(/C=C/C(=O)c2ccccc2O)cc1	n	n	n	n	n	x	x	x
CN(C)c1nc(N)c([N+](=O)[O-])c(N2CCCCCC2)n1	n	n	n	n	n	x	x	x
